Most compounds without a hit are left out; they make up all but 4% or so of the library.
CHOP inh: inhibitors of CHOP promoter induction, primary screen, cell-based, unfolded protein response, luciferase reporter; CHO-K1 CHOP-promoter luciferase, tunicamycin-induced, 15-18 h; inhibition, % at 10 µM; 3.8% of 220,000 active; AID 2732, 2010;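 active means compounds that reduced the stress-induced luciferase reporter signal by more than about 70% of percent inhibition, limit read from the data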
S1P3 antagonist: S1P3 receptor antagonists, primary screen, cell-based. Sphingosine 1-phosphate receptor 3 (Homo sapiens), Q99500. CHO S1P3 NFAT-BLA reporter, FRET fluorescence, antagonist mode. inhibition, % at 4.98 µM. 0.27% of 170,000 active. AID 485, 2006;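 active means inhibition above the plate cutoff, the mean inhibition of test wells on that plate plus 3 SD, cut at about 28% in these data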;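 further: cells challenged with S1P at its EC80 of 0.8 µM; blue over green emission ratio from cleaved BLA substrate after 4 h stimulation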
Target sequence (Q99500 whole entry, looked up): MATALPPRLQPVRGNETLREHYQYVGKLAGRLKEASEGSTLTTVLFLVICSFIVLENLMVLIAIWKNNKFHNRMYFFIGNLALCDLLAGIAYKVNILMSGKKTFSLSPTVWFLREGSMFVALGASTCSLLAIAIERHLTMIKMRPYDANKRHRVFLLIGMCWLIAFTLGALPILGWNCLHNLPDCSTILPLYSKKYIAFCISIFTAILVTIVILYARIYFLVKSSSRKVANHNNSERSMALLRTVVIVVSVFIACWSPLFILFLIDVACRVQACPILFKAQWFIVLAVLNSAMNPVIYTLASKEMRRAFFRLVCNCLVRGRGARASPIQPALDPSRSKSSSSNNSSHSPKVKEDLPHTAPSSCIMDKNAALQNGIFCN
Hsp70 activator: Hsp70 transcriptional activators, primary screen, cell-based, HeLa, Hsp70 promoter luciferase, luminescence, 10 µM | HeLa Hsp70 promoter luciferase reporter; scaled: vehicle 0, proteasome-inhibitor control 100% | activation, % at 10 µM | 0.04% of 200,000 active | AID 1203, 2008;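 active means activation above the mean across all tested compounds plus 3 SD, cutoff set per campaign, cut at about 5.5% in these data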
MDM2 E3 inh: MDM2-luciferase reporter signal enhancers, primary screen, MDM2 E3 ligase inhibitor project, cell-based, luminescence, 1536-well; E3 ubiquitin-protein ligase Mdm2 (Homo sapiens), Q00987; cell-based MDM2 ubiquitination luciferase reporter, 2 h; 0 = plate control, 100 = twice control, blank-subtracted; signal enhancement, % at 5 µM; 0.11% of 210,000 active; AID 1230, 2008;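 active means signal enhancement of 30% or more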;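 further: luminescence tracks abundance of the self-degrading MDM2-luciferase fusion protein; higher signal means inhibition of MDM2 E3 ligase activity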
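Assay system: stable mammalian line carrying autodegrading MDM2–luciferase fusion reporter; Input: 2000 cells in each well; Compound dosing: single-point 5 µM; Schedule: 2 h compound exposure at 37 °C; Signal: SteadyLite luciferase luminescence after 15 min room-temperature reagent incubation; Evaluation: % luminescence enhancement versus blank-corrected plate control mean; Benchmarks: plate controls and plate blanks.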
Of the large screens only hits and unclear results are named; the others gave an inactive call.

Cc1ccc(C)c(Cn2c(=O)n(CCC(=O)NCc3ccco3)c(=O)c3ccccc32)c1	CHOP inh 83
CC(=O)Nc1cccc(C(=O)Nc2cccnc2)c1	none
CCCCCCCCCCCCCCCCCCOC[C@H](COP(=O)([O-])OCC[N+](C)(C)C)OC	none (no result: S1P3 antagonist, Hsp70 activator, MDM2 E3 inh)
c1ccc2nc(-c3ccc(N4CCOCC4)cc3)ccc2c1	CHOP inh 90 (no result: S1P3 antagonist)
Cc1cc(C)cc(Nc2cc(=O)n(C3CCCCC3)c(=O)[nH]2)c1	CHOP inh 87
CCCc1ccc(S(=O)(=O)NCCc2ccncc2)cc1	none
Cc1ccccc1NS(=O)(=O)c1ccc(NC(=O)CSCc2ccc(Br)cc2)cc1	CHOP inh 80 (no result: S1P3 antagonist)
CC1CCCC(C)N1/N=C/C=C/c1ccccc1[N+](=O)[O-] (stereo unspecified)	CHOP inh 71
O=[N+]([O-])c1c(Nc2ccccn2)cc(Cl)c2nonc12	CHOP inh 108 (no result: Hsp70 activator)
Cc1ccc2c(c1)Oc1ccc([N+](=O)[O-])cc1C(=O)N2	none
Cc1ccc2c(c1)Oc1ccc(NC(=O)CCl)cc1C(=O)N2	CHOP inh 107.1
CN(C)c1ccc(N/C(N)=N/c2nc(C(F)(F)F)cc(C(F)(F)F)n2)cc1	CHOP inh 85.4
O=C(COC(=O)CC12CC3CC(CC(Br)(C3)C1)C2)NC(=O)NCc1ccco1	CHOP inh 71 (no result: S1P3 antagonist)
CCSc1nnc(NC(=O)C2CC(=O)N(Cc3ccc(C)cc3)C2)s1 (stereo unspecified)	none
CCc1ccc(S(=O)(=O)Nc2cc(SCC(=O)O)c(O)c3ccccc23)cc1	none
O=C(CCSc1nc(-c2ccco2)cc(C(F)(F)F)n1)N1CCN(c2ccccn2)CC1	CHOP inh 88
Cc1cccc(C(=O)NCCNc2nc3cc(C)c(C)cc3cc2C)c1	CHOP inh 76
Cc1nc2scc(-c3ccco3)c2c(=O)n1/N=C/N(C)C	none
CCOc1ccc(/C=N/NC(=O)Cn2ccnc2C)cc1	none (no result: Hsp70 activator)
O=C(O)CC1CCS(=O)(=O)C1 (stereo unspecified)	none
CCOc1ccc(NC(=NCc2ccc3c(c2)OCO3)SC2CC(=O)N(c3ccccc3)C2=O)cc1 (stereo unspecified)	none (no result: S1P3 antagonist)
CCSc1nnc(NC(=O)CSc2nc(CC)nc3c2c(=O)n(C)c(=O)n3C)s1	CHOP inh 82
Cc1ccnc(NS(=O)(=O)c2ccc(NC(=O)C34CC5CC(C)(CC(C)(C5)C3)C4)cc2)n1	none (no result: S1P3 antagonist)
CC(=O)c1cn(C)c(=O)n(C)c1=O	none
CCCCN(C(=O)c1ccc(S(=O)(=O)N(C)C)cc1)c1nc2ccccc2s1	CHOP inh 71
Cc1ccc(NC(=O)NCc2c(C)nn(C)c2C)cc1Cl	none
C=CCn1c(=NC(=O)c2ccc(S(=O)(=O)N3CCc4ccccc4C3)cc2)sc2cc(S(N)(=O)=O)ccc21	CHOP inh 77
COc1ccccc1C(=O)C1CCCN(C(=O)CCc2ccccn2)C1 (stereo unspecified)	none
Cc1ccc2[nH]c(=O)c(CN(CC3CCCO3)C(=S)Nc3ccccc3)cc2c1 (stereo unspecified)	none
Cc1ccc(C)c(NC(=O)C2CC=CCC2C(=O)O)c1 (stereo unspecified)	none
CC(=O)c1sc(NC(=O)COc2ccc(Cl)cc2C)nc1C	none (no result: Hsp70 activator)
CSc1nc(O)c(/C=C2\C=Nc3ccccc32)[nH]1	none
CC1=C(C(=O)OCCOc2ccccc2)C(c2ccsc2)NC(=O)N1C (stereo unspecified)	none
CCOc1nc(Nc2ccc(OC)c(Cl)c2)nc(OCC)n1	CHOP inh 83.0 (no result: S1P3 antagonist)
N#Cc1ccc(NC(=O)Nc2ccc(Cl)cc2)cc1	CHOP inh 78
CCCCCCCCNc1ncnc2ccccc12	CHOP inh 81 (no result: S1P3 antagonist)
CCc1ccc2[nH]c3nc(SCC(=O)NNC(=O)c4ccc(C(C)(C)C)cc4)nnc3c2c1	CHOP inh 88.8 (no result: S1P3 antagonist)
COc1cccc(-c2ccc(C#N)c(OC(=O)c3ccc(Cl)cc3)n2)c1	CHOP inh 80 (no result: S1P3 antagonist)
O=C1CC(SCc2nc3ccccc3[nH]2)C(=O)N1c1cccc(Cl)c1 (stereo unspecified)	none (no result: S1P3 antagonist)
COc1cc2c(cc1OC)CN(c1nc(CN3CCCC3)nc3sc(C)c(C)c13)CC2	CHOP inh 78.4
Cc1cc(NC(=S)NC(=O)CC(C)C)ccc1Br	CHOP inh 83.0 (no result: S1P3 antagonist)
CC1CCN(c2ncnc3c2cnn3Cc2ccc(Cl)cc2)CC1	CHOP inh 73 (no result: S1P3 antagonist)
COc1ccc(N2CCN(C(C)C(=O)N3CC(C)OC(C)C3)CC2)cc1 (stereo unspecified)	none
Cc1ccc(C)c(NS(=O)(=O)c2ccc(NC(=O)CSc3ccc(Cl)cc3)cc2)c1	CHOP inh 94
CCc1ccc(OCC(=O)Nc2cccc3c2CCCC3)cc1	CHOP inh 79 (no result: MDM2 E3 inh)
Cc1cccc(C)c1OCCCCc1c(C)n[nH]c1C	CHOP inh 86.1
COc1ccc(C2=NOC3(CC(=O)N(c4ccc5ccccc5c4)C3=O)C2)c(OC)c1 (stereo unspecified)	none (no result: S1P3 antagonist)
O=C(CSc1cccc(C(F)(F)F)c1)N1CCN(S(=O)(=O)c2ccccc2)CC1	CHOP inh 80.6
CC1CCCC(C)N1C(=O)c1cc2ncc(CCCl)cn2n1 (stereo unspecified)	none
COC(=O)c1nc(N)sc1C	none
COc1cc(NC(=O)c2cccnc2)ccc1-c1cc2ccccc2oc1=O	CHOP inh 77
CCCc1nc2ccccc2c(C(=O)OCC(=O)Nc2cccc(S(=O)(=O)N3CCOCC3)c2)c1CC	CHOP inh 76.8 (no result: S1P3 antagonist)
CC(C)c1ccc(/C=N/NC(=O)c2nnn(-c3nonc3N)c2CSC2=NCCS2)cc1	CHOP inh 74.1
COC(=O)CNc1nc(Cl)nc(Nc2ccc(Cl)cc2)n1	CHOP inh 74.5
C=CCOC(=O)C1=C(C)NC(SCC(N)=O)=C(C#N)C1c1ccc(C)cc1 (stereo unspecified)	none (no result: Hsp70 activator)
CC(C)N1CCc2c(sc(NC(=S)NC(=O)c3ccccc3)c2C#N)C1	none
COCCn1c(=NC(=O)c2ccc(S(=O)(=O)N3CCc4ccccc4C3)cc2)sc2cc(S(N)(=O)=O)ccc21	none
O=C(NCc1ccccn1)c1cccn1-c1ncc(C(F)(F)F)cc1Cl	none
CCCCCc1ccc(S(=O)(=O)NCCc2ccncc2)cc1	CHOP inh 72 (no result: S1P3 antagonist)
Cc1csc(Sc2nc3c(c(=O)[nH]c(=O)n3C)n2CCCc2ccccc2)n1	none
N#Cc1ccc(-c2ccccc2)nc1SCC(=O)c1cc2ccccc2oc1=O	none (no result: S1P3 antagonist)
O=C(COc1cccc(OC(F)F)c1)Nc1ccc(SC(F)F)cc1	CHOP inh 94 (no result: S1P3 antagonist)
Cc1ccc(/C=N/n2nnnc2N)cc1[N+](=O)[O-]	none (no result: S1P3 antagonist)
Cc1cc(N2C(=O)C3CC=CC(C)C3C2=O)no1 (stereo unspecified)	none (no result: S1P3 antagonist)
O=C(Nc1cc(F)cc(F)c1)c1sc(Cl)nc1-c1ccccc1	CHOP inh 75.3
CCN=C1SC(CC(=O)Nc2ccc(N3CCOCC3)cc2)C(=O)N1CC (stereo unspecified)	none
Cc1cc(C)cc(C(=O)NCC(=O)OCC(=O)Nc2cccnc2Cl)c1	none
Cc1ccccc1OCc1nnc(SCC(=O)Nc2ccc3nc(SCC(=O)Nc4ccccc4)sc3c2)n1C	none

Bioassay records from PubChem BioAssay.
